Assay results reported in PMC7442746 (ACS chemical biology, 2020).

Assays:
[1] = target: T1, recombinant human HDAC10 (TwinStrep-HDAC10 fusion protein) (Homo sapiens, UniProt Q969S8); test: Differential scanning fluorimetry; format: binding; conditions: protein 3 μM, inhibitor 6 μM; for melting temperature (Tm) of TwinStrep-HDAC10 with inhibitor: Tm 65.90 °C with 0.6% DMSO, n = 2
T1 sequence (Q969S8 1-669): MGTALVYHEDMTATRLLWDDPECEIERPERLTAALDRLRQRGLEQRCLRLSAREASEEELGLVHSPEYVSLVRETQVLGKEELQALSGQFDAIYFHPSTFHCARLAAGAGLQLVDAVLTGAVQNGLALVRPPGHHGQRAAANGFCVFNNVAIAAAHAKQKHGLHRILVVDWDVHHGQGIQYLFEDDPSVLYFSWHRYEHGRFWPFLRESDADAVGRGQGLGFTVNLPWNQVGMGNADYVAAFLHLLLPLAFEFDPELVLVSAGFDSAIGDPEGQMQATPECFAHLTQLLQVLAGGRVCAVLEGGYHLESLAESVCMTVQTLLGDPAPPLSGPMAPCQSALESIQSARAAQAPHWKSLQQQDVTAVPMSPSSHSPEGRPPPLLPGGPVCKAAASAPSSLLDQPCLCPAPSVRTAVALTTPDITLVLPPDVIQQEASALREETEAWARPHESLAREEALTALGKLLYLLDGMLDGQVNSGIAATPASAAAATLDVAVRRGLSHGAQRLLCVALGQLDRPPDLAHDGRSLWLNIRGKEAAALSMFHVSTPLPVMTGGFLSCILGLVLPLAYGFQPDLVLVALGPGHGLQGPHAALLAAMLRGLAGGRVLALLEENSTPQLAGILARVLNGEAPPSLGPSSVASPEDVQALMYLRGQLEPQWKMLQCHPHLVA
Outline: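 Nano-DSF on recombinant human HDAC10 with an N-terminal TwinStrep tag. Protein at 3 μM and test compound at 6 μM (protein:inhibitor 1:2). Controls were protein alone and protein with DMSO, each run once. Compound runs were done twice and Tm reported as the mean of the two. Thermal shift was taken as the Tm change from the DMSO control.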

human HDAC10 = conditions: oxa analogue weaker than Tubastatin A; cited from earlier work
HDAC10 over HDAC6 = conditions: cited from earlier work

melting temperature (Tm) of TwinStrep-HDAC10 with inhibitor [1] [°C]	thermal shift ([1]; relative to DMSO control) [°C]	SMILES	difference in HDAC10 binding affinity between Tubastatin A and its oxa analogue (human HDAC10) [fold]	selectivity for inhibition of HDAC10 compared to HDAC6 (HDAC10 over HDAC6) [fold]
67.27 ± 0.01	1.37	O=C(NO)c1ccc(Cn2c3c(c4ccccc42)COCC3)cc1 [oxa-Tubastatin A]	52	
72.94 ± 0.08		CN1CCc2c(c3ccccc3n2Cc2ccc(C(=O)NO)cc2)C1 [Tubastatin A, reference compound]		~8
